Consider seven molecules from ChEMBL document CHEMBL3108696, “Structure-activity relationships of chromone derivatives toward the mechanism of interaction with and inhibition of breast cancer resistance protein ABCG2” (J Med Chem, 2013).

By EC50 is commonly meant the midpoint of the concentration-response curve. By IC50 is commonly meant the concentration needed to halve the response being measured. As a reminder, the inhibition is the relative decrease from the control value, in per cent.

The target in series [1] is T1, Broad substrate specificity ATP-binding cassette transporter ABCG2 (Homo sapiens, UniProt Q9UNQ0).
T1 sequence (Q9UNQ0 whole entry): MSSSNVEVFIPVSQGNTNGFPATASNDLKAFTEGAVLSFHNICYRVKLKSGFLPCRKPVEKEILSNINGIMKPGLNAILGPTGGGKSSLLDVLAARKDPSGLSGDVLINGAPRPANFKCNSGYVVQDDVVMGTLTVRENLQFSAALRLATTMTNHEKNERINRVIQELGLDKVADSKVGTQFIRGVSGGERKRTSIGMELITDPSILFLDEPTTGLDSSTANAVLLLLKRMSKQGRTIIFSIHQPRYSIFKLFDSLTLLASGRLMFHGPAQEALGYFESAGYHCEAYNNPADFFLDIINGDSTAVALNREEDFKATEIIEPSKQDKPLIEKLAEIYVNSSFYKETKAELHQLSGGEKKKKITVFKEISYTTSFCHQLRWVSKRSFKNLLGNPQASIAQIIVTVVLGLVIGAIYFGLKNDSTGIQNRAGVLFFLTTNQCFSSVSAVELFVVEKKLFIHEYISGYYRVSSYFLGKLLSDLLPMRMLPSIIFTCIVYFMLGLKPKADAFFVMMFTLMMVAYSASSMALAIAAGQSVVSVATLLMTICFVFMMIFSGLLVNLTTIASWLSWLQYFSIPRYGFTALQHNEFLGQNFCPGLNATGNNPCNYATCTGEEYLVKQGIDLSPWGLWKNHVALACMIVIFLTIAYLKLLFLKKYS
Briefly: Inhibition of human ABCG2 ATPase activity expressed in Sf9 insect cell membranes at 2 uM after 30 mins by colorimetric analysis relative to basal control in presence of sodium orthovanadate. The settings on record: sf9, 0.5 h. The procedure, abridged:
(§1)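 Basal vanadate-sensitive ATPase assay on cholesterol-loaded membranes from human ABCG2-expressing Sf9 cells (0.5 mg/mL; 10 μg/sample). Buffer: 50 mM Tris-HCl, 50 mM NaCl, pH 8.0, with azide, ouabain, DTT and EGTA, ± 0.33 mM orthovanadate. Compound at 2 μM, or substrates nilotinib 0.1 μM, quercetin 2 μM, prazosin 20 μM. ATP-Mg 3.9 mM, 30 min at 37 °C. Phosphate read by molybdate/ascorbate at 880 nm.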

The target of series [2] is T2, ABCG2 (Homo sapiens, UniProt Q9UNQ0).
T2 sequence (Q9UNQ0 whole entry): T1 sequence (Q9UNQ0 whole entry)
Nature of the series: Inhibition of ABCG2 (unknown origin)-mediated pheophorbide A efflux expressed in HEK293 cells at 1 to 5 uM after 30 mins by flow cytometric analysis relative to control. The conditions noted are these: HEK293 cells expressing ABCG2, probe pheophorbide A, read-out: Imax. Type of series: cell-based. The procedure, abridged:
(§2)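 Cells seeded at 1.5 × 10^5 cells/well and grown 48 h were exposed to BODIPY-prazosin (0.2 μM) or pheophorbide A (2 μM) for 30 min at 37 °C with or without compound. After washing and trypsinization, intracellular fluorescence was read by flow cytometry (FL4, ≥10 000 events). Percent inhibition = (C−M)/(Cev−M)×100, where Cev is from ABCG2-negative control cells.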
In general terms: In flow cytometry, cells or beads pass a laser one at a time.

Series [3] deals with T1, Broad substrate specificity ATP-binding cassette transporter ABCG2. Briefly: Inhibition of ABCG2 (unknown origin)-mediated mitoxantrone efflux expressed in HEK293 cells after 30 mins by flow cytometric analysis. Format: cell-based.
The target is the same in series [4]. Briefly: Binding affinity to ABCG2 (unknown origin) expressed in HEK293 cells assessed as modulation of 5D3 binding at 5 uM after 45 mins by flow cytometric analysis relative to Ko143. Format: cell-based. The conditions noted are these: hek293, 0.75 h. Summed up: (§3)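 5D3 shift assay on ABCG2-transfected HEK293 cells (0.5 × 10^6 cells/tube) in PBS with 0.5% BSA. Compound at 2 or 5 μM plus 5D3 anti-ABCG2 antibody or isotype control (1 μg/mL), 45 min at 37 °C. Anti-mouse Alexa Fluor 488 secondary (3 μg/mL), 30 min at 37 °C. Binding read by flow cytometry, expressed relative to 2 μM Ko143 (100%). Mean ± SD of ≥3 independent experiments.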

Series [5] addresses Multidrug resistance-associated protein 1 (Homo sapiens, UniProt P33527). Nature of the series: Inhibition of ABCC1 (unknown origin)-mediated calcein-AM efflux expressed in HEK293 cells at 5 uM after 30 mins by flow cytometric analysis. Format: cell-based. The settings on record: hek293, 0.5 h.
Series [6] has as its target T1, Broad substrate specificity ATP-binding cassette transporter ABCG2. Nature of the series: Inhibition of ABCG2-mediated mitoxantrone efflux in mitoxantrone-selected human H460 cells after 30 mins by flow cytometric analysis. Type of series: cell-based.
For series [7], the target named is ATP-dependent translocase ABCB1 (Homo sapiens, UniProt P08183). Briefly: Inhibition of ABCB1 (unknown origin)-mediated rhodamine 123 efflux expressed in mouse NIH/3T3 cells at 5 uM after 30 mins by flow cytometric analysis. Format: cell-based. The conditions noted are these: nih/3t3, 0.5 h.
The target in series [8] is T2, ABCG2. Briefly: Inhibition of ABCG2 (unknown origin)-mediated mitoxantrone efflux expressed in HEK293 cells at 5 to 10 uM after 30 mins by flow cytometric analysis relative to control. Type of series: cell-based. The conditions noted are these: HEK293 cells expressing ABCG2, probe mitoxantrone, read-out: Imax.
The target of series [9] is T1, Broad substrate specificity ATP-binding cassette transporter ABCG2. Briefly: Inhibition of ABCG2 (unknown origin)-mediated BODIPY-prazosin efflux expressed in HEK293 cells at 1 to 5 uM after 30 mins by flow cytometric analysis. Format: cell-based. The conditions noted are these: hek293, 0.5 h. Summed up: as §2
Series [10] has the same target. Briefly: Inhibition of human ABCG2 expressed in Sf9 insect cell membranes assessed as inhibition of quercetin-stimulated ATPase activity after 30 mins by colorimetric analysis in presence of sodium orthovanadate. The settings on record: for inhibition (INH): human, sf9, 0.5 h. Summed up:
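Quercetin (2 μM)-stimulated vanadate-sensitive ATPase assay on cholesterol-loaded ABCG2 Sf9 membranes (10 μg/sample) in Tris/NaCl buffer, pH 8.0. Compound at 0.01, 0.03, 0.5 and 2 μM. ATP-Mg 3.9 mM, 30 min at 37 °C. Released phosphate read colorimetrically at 880 nm. IC50 estimated as 50% inhibition of initial activity; three independent experiments.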

Series [11] deals with T2, ABCG2. Briefly: Inhibition of ABCG2-mediated mitoxantrone efflux in mitoxantrone-selected human H460 cells at 5 to 10 uM after 30 mins by flow cytometric analysis relative to control. Type of series: cell-based. The conditions noted are these: probe mitoxantrone, read-out: Imax.
For series [12], the target named is T1, Broad substrate specificity ATP-binding cassette transporter ABCG2. Nature of the series: Binding affinity to ABCG2 (unknown origin) expressed in HEK293 cells assessed as modulation of 5D3 binding at 2 uM after 45 mins by flow cytometric analysis relative to Ko143. Format: cell-based. The settings on record: hek293, 0.75 h. The procedure, abridged: as §3

Series [13] deals with T2, ABCG2. Briefly: Inhibition of ABCG2 in mitoxantrone-selected human H460 cells assessed as reversal of mitoxantrone-resistance at 1 uM after 72 hrs by MTT assay relative to control. Type of series: cell-based. The settings on record: probe mitoxantrone.
In series [14] the target is T2, ABCG2. Briefly: Inhibition of ABCG2 in mitoxantrone-selected human H460 cells assessed as reversal of mitoxantrone-resistance at 0.2 uM after 72 hrs by MTT assay relative to control. Type of series: cell-based. The conditions noted are these: probe mitoxantrone.
In series [15] the target is T1, Broad substrate specificity ATP-binding cassette transporter ABCG2. Nature of the series: Stimulation of human ABCG2 ATPase activity expressed in Sf9 insect cell membranes at 2 uM after 30 mins by colorimetric analysis relative to basal control in presence of sodium orthovanadate. The conditions noted are these: sf9, 0.5 h.
For series [16] the target is unchanged. Nature of the series: […] expressed in Sf9 insect cell membranes at 0.1 uM after 30 mins by colorimetric analysis relative to basal control in presence of sodium orthovanadate. The settings on record: sf9, 0.5 h. Summed up: as §1
For series [17] the target is unchanged. Nature of the series: […] expressed in Sf9 insect cell membranes at 20 uM after 30 mins by colorimetric analysis relative to basal control in presence of sodium orthovanadate. The conditions noted are these: sf9, 0.5 h. The procedure, abridged:
as §1

Each structure is given as a SMILES string. Bounds are passed on as bounds.

Chain of Multidrug resistance-associated protein 1 (P33527 whole entry): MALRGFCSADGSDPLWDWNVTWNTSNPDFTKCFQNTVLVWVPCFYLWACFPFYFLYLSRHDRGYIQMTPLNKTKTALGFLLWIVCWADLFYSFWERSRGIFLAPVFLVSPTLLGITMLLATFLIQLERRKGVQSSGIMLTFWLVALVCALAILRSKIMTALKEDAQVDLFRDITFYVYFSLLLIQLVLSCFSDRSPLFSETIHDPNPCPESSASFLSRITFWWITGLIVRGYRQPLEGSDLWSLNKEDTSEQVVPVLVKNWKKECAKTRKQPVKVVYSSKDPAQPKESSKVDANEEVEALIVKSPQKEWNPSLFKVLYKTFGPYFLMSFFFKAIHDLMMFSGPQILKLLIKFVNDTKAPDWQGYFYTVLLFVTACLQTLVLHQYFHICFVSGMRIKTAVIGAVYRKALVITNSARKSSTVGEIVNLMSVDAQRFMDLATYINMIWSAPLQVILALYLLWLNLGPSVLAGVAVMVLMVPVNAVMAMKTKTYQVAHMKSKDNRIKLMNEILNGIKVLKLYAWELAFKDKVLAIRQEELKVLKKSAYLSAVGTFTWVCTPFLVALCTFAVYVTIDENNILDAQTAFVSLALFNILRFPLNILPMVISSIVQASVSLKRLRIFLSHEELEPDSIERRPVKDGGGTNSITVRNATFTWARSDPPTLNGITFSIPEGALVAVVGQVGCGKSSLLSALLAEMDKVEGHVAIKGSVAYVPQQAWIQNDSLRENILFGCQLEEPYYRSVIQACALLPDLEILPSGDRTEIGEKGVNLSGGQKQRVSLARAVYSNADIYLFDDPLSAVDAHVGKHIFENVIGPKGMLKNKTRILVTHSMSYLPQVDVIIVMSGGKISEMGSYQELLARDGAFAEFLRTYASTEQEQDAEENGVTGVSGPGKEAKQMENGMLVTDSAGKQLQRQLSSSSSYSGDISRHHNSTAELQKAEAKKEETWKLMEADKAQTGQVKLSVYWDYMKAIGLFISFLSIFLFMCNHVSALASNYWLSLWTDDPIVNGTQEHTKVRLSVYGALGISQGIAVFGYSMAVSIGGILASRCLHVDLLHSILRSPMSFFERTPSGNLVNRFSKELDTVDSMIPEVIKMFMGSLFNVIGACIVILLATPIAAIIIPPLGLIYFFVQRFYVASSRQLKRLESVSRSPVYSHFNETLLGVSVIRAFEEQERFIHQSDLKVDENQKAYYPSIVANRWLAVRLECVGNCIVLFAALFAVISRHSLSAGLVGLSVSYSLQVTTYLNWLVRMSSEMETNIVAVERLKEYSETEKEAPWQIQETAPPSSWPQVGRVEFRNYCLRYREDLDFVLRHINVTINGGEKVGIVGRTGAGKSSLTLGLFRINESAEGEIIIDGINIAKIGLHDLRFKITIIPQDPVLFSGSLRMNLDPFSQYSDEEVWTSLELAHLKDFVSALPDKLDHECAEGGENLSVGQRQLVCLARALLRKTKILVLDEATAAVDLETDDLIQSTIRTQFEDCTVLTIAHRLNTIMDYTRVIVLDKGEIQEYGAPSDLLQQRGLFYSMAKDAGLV
Chain of ATP-dependent translocase ABCB1 (P08183 whole entry): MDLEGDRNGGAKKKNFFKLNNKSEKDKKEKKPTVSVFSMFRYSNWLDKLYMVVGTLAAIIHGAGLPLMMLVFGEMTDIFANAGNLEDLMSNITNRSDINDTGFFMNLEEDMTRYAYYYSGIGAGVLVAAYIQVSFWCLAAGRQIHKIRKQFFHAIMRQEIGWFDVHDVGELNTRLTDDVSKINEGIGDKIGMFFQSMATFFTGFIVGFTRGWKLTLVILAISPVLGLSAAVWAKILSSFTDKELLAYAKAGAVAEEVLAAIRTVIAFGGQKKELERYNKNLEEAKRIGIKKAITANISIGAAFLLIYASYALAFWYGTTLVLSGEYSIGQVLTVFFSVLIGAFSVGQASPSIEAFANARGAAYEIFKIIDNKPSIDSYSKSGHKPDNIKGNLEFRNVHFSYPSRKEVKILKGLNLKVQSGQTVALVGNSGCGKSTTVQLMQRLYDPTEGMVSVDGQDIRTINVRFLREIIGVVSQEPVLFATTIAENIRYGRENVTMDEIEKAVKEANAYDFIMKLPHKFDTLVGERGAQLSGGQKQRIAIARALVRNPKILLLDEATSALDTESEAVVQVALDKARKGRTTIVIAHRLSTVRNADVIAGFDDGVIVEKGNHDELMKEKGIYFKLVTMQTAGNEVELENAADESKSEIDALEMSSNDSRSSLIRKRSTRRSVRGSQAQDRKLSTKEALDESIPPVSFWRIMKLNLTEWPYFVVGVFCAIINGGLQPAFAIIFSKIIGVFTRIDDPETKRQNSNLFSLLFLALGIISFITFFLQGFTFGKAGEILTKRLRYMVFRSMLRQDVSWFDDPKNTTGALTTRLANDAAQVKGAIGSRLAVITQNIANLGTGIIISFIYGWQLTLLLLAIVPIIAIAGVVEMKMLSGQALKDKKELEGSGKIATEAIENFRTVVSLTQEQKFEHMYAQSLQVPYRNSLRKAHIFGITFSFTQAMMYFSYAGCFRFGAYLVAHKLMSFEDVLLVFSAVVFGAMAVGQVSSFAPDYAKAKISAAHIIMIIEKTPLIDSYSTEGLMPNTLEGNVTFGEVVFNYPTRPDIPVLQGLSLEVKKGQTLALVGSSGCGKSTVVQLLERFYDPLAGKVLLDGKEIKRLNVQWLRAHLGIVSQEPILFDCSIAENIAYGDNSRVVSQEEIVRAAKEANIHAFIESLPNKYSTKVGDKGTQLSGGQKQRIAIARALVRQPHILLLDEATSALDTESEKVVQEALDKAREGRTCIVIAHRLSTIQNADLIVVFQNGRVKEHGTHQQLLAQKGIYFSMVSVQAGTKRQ

On to `COc1ccc2[nH]cc(CCNC(=O)c3cc(=O)c4c(OCc5ccc(Br)cc5)cccc4o3)c2c1`, for which the “inhibition (INH)” value is recorded as “Active” in [1]; “Not Active” in series [5]; “Not Active” in series [7]; “Active” in series [9]; “Dose-dependent effect” in [10]. In addition, the Emax at 0.5 h turned out to be 80% at ABCG2 [2], 98% on ABCG2 [8] and 107% at ABCG2 [11]. Further, the results for the concentration for a half-maximal effect (EC50) in series [3] and in series [6] were 0.13 µM and 0.05 µM, respectively. Moreover, the Activity in series [4] is on record as 103.5%; in [12] it was 100.5%. For the same molecule, the half-maximal inhibitory concentration (IC50) in [10] came to 0.38 µM.

In the case of `COc1ccc2c(CCNC(=O)c3cc(=O)c4c(OCc5ccc(Br)cc5)cccc4o3)c[nH]c2c1`, the inhibition at 72 h, 1 µM on ABCG2 [13] is > 72%. Moreover, the “inhibition (INH)” value in [1] is reported as “Active”; in series [5], “Not Active”; in [7] it was “Not Active”; in series [9], “Active”; in series [10], “Dose-dependent effect”. The Emax at 0.5 h on ABCG2 [2] amounted to 80%; on ABCG2 [8], 97%; on ABCG2 [11], 89%. Also, the half-maximal effective concentration (EC50) in [3] amounted to 0.1 µM; in [6] it was 0.08 µM. Also, the Activity is 101% in series [4] and 96.4% in series [12]. Moreover, the inhibition at 72 h, 0.2 µM at ABCG2 [14] was > 50%. Also, the half-maximal inhibitory concentration (IC50) in series [10] came out at 0.29 µM.

As for `Cn1cc(CCNC(=O)c2cc(=O)c3c(OCc4ccc(Br)cc4)cccc3o2)c2ccccc21`, on ABCG2 [13], the inhibition at 72 h, 1 µM is > 61%. The “inhibition (INH)” value is reported as “Active” in series [1]; “Not Active” in [5]; “Not Active” in series [7]; “Active” in series [9]; “Dose-dependent effect” in series [10]. Also, the Emax at 0.5 h at ABCG2 [2] is 80%; on ABCG2 [8], 85%; on ABCG2 [11] it was 102%. Moreover, the EC50 in series [3] was 0.3 µM; in series [6], 0.22 µM. For the same molecule, the Activity in series [4] stood at 98%; in series [12] it was 88.7%. The inhibition at 72 h, 0.2 µM on ABCG2 [14] was > 4%. In addition, the IC50 in [10] is 1.1 µM.

Turning to `COc1ccc2[nH]cc(CCNC(=O)c3cc(=O)c4ccc(OCc5ccc(Br)cc5)cc4o3)c2c1`, the “fold change (FC)” value in series [15] was 2.1. Moreover, the EC50 in series [3] is 1.27 µM; in series [6], 1.54 µM. Further, the figures for the Activity in series [4] and in series [12] were 90.1% and 64.6%, respectively. The Emax at 0.5 h at ABCG2 [8] was 80%; at ABCG2 [11], 93%. Moreover, the IC50 in series [10] came to 0.01 µM. In addition, in [10], the “inhibition (INH)” value is “Dose-dependent effect”.

`Cc1cn(-c2cc(NC(=O)c3ccc(C)c(Nc4nccc(-c5cccnc5)n4)c3)cc(C(F)(F)F)c2)cn1` [NILOTINIB]: in series [16], the “fold change (FC)” value came out at 3.2.

With `COc1cc2nc(N3CCN(C(=O)c4ccco4)CC3)nc(N)c2cc1OC` [PRAZOSIN], the “fold change (FC)” value in series [17] is reported as 2.4.

Regarding `O=c1c(O)c(-c2ccc(O)c(O)c2)oc2cc(O)cc(O)c12` [QUERCETIN], in [15], the “fold change (FC)” value came to 4.1.
